Source: ChEMBL document CHEMBL3785023, “Development and Pharmacological Characterization of Selective Blockers of 2-Arachidonoyl Glycerol Degradation with Efficacy in Rodent Models of Multiple Sclerosis and Pain” (J Med Chem, 2016)
Active and inactive are the calls of the source. No cut-off for these calls is given here.

Assays:
Heart [1] = assay: Cardiotoxicity in Langendorff-perfused Sprague-Dawley rat heart assessed as heart rate at 0.1 uM by ECG analysis (reference value: 252.78 +/- 9.28 bpm); assay type: toxicity, tissue-based
Heart [2] = assay: Cardiotoxicity in Langendorff-perfused Sprague-Dawley rat heart assessed as time duration of action potential at 0.001 uM by ECG analysis (reference value: 75.65 +/- 0.87 milliseconds); assay type: toxicity, tissue-based
Salmonella typhimurium [3] = assay: Mutagenicity in Salmonella typhimurium TA98 assessed as increase in number of colonies up to >200 uM by Ames test in presence of S9 fraction; assay type: toxicity, organism-based; settings: salmonella enterica subsp. enterica serovar typhimurium
Heart [4] = assay: Cardiotoxicity in Langendorff-perfused Sprague-Dawley rat heart assessed as time duration of action potential at 0.1 uM by ECG analysis (reference value: 75.65 +/- 0.87 milliseconds); assay type: toxicity, tissue-based
Salmonella typhimurium [5] = assay: Mutagenicity in Salmonella typhimurium TA100 assessed as increase in number of colonies up to >200 uM by Ames test in presence of S9 fraction; assay type: toxicity, organism-based; settings: salmonella enterica subsp. enterica serovar typhimurium
Heart [6] = assay: Cardiotoxicity in Langendorff-perfused Sprague-Dawley rat heart assessed as coronary perfusion pressure at 1 uM (reference value: 57.45 +/- 2.58 mmHg); assay type: toxicity, tissue-based
Heart [7] = assay: Cardiotoxicity in Langendorff-perfused Sprague-Dawley rat heart assessed as time duration of cardiac cycle length at 0.1 uM by ECG analysis (reference value: 238.38 +/- 9.23 milliseconds); assay type: toxicity, tissue-based
Mus musculus [8] = assay: Toxicity in CD-1 mouse assessed as 2-AG level in spinal cord at 0.3 mg/kg, ip by LC-MS analysis (reference value: 6.4 +/- 0.4 pmol/g); assay type: organism-based; settings: in vivo
Outline: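 Male CD-1 mice received 0.3 mg/kg i.p. in 0.5% DMSO/saline, with formalin (1.25%, 30 µL) injected into the dorsal hind paw. Paw skin or spinal cord was taken at 5 min post-dose. Tissue was homogenized in CHCl3/MeOH/50 mM Tris-HCl (2:1:1) containing d5-2-AG, extracted with chloroform and analysed by LC-MS. n = 4; ANOVA with Bonferroni test.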

Heart [9] = assay: Cardiotoxicity in Langendorff-perfused Sprague-Dawley rat heart assessed as heart rate at 0.001 uM by ECG analysis (reference value: 252.78 +/- 9.28 bpm); assay type: toxicity, tissue-based
Mus musculus [10] = assay: In vivo inhibition of MAGL in CD-1 mouse assessed as 2-AG level in pawskin at 0.3 mg/kg, ip coadministered with formalin by LC-MS analysis (reference value: 10.8 +/- 1.5 pmol/g); assay type: functional
Heart [11] = assay: Cardiotoxicity in Langendorff-perfused Sprague-Dawley rat heart assessed as corrected time duration of action potential at 1 uM by ECG analysis (reference value: 155.26 +/- 2.96 milliseconds); assay type: toxicity, tissue-based
Heart [12] = assay: Cardiotoxicity in Langendorff-perfused Sprague-Dawley rat heart assessed as heart rate at 0.01 uM by ECG analysis (reference value: 252.78 +/- 9.28 bpm); assay type: toxicity, tissue-based
Mus musculus [13] = assay: Antinociceptive activity in CD-1 mouse assessed as inhibition of formalin-induced late phase pain response at 0.1 to 0.3 mg/kg, ip dosed 10 mins before formalin injection measured every 5 mins for 60 mins in presence of CB2 antagonist/inverse agonist AM630; assay type: functional, organism-based
Outline: (§1)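 Male CD-1 mice, n = 6 per group, injected with formalin (1.25% in saline, 30 μL) into the dorsal hind paw. Inhibitor (0.1 or 0.3 mg/kg i.p. in 0.5% DMSO/saline) given 10 min before formalin. Where used, AM251 or AM630 (1 mg/kg i.p.) given 10 min before the inhibitor. Time spent lifting, licking, shaking or flinching the injected paw recorded every 5 min over 60 min.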

Mus musculus [14] = assay: Antinociceptive activity in CD-1 mouse assessed as inhibition of formalin-induced early phase pain response at 0.1 to 0.3 mg/kg, ip dosed 10 mins before formalin injection measured every 5 mins for 60 mins in presence of CB2 antagonist/inverse agonist AM630; assay type: functional, organism-based; outline: as §1
[15] = Selectivity ratio of IC50 for human recombinant C-terminal His-tagged FAAH expressed in sf21 cells to IC50 for recombinant C-terminal His6-tagged human MAGL expressed in Escherichia coli
Outline: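 Ratio of IC50 values from two radiometric assays, each read by scintillation counting of the aqueous phase after CHCl3/MeOH 1:1 extraction. MGL assay: 10,000xg cytosolic fraction of human recombinant MGL (0.05 µg/sample), 50 mM Tris-HCl pH 7.0, 37 °C, 20 min, 2-arachidonoyl-[3H]-glycerol. FAAH assay: human recombinant FAAH (2 µg/sample), pH 9.5, 37 °C, 30 min, [14C]-anandamide. Means of three experiments.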

Mus musculus [16] = assay: Change in cumulative score in myelin oligodendrocyte glycoprotein (35 to 55)-induced C57BL/6J mouse experimental autoimmune encephalomyelitis model of multiple sclerosis at 3 mg/kg, ip dosed on day 6 postimmunization up to 21 day postimmunization measured from day 8 postimmunization; assay type: functional, organism-based
Outline: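 Female C57BL/6J mice immunized with MOG35-55 peptide. Given 3 mg/kg i.p. daily from day 6 post-immunization to the acute stage (21 ± 1 d.p.i.). Clinical score recorded daily and as a cumulative score; n = 7–9 per group.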

Mus musculus [17] = assay: Reduction of disease index score in myelin oligodendrocyte glycoprotein (35 to 55)-induced C57BL/6J mouse experimental autoimmune encephalomyelitis model of multiple sclerosis at 3 mg/kg, ip dosed on day 6 postimmunization up to 21 day postimmunization measured from day 8 postimmunization; assay type: functional, organism-based
Outline: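 Female C57BL/6J mice immunized with MOG35-55 were randomly assigned to groups. They received 3 mg/kg i.p. daily from 6 days post-immunization up to 21±1 d.p.i. AM251 or AM630, 1 mg/kg i.p., was given 10 min before each dose for 14 days. Clinical score was recorded daily and as cumulative score, reported as mean ± SEM. Group sizes were 4–9 mice.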

Mus musculus [18] = assay: Inhibition of demyelination in experimental autoimmune encephalomyelitis C57BL/6J mouse spinal cord at 3 mg/kg, ip administered post CB1 antagonist/inverse agonist AM251 addition by luxol fast blue staining based microscopic analysis; assay type: functional, organism-based
Outline: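 EAE induced in female C57BL/6J mice with MOG35-55, then 3 mg/kg i.p. daily. AM251 or AM630 (1 mg/kg), where used, given 10 min before each dose. Spinal cord white matter stained with Luxol Fast Blue and demyelinated areas assessed by microscopy.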

| SMILES | Activity (Heart [1]) [bpm] | Time (Heart [2]) [ms] | Activity (Salmonella typhimurium [3]) | Time (Heart [4]) [ms] | Activity (Salmonella typhimurium [5]) | Activity (Heart [6]) [mmHg] | Time (Heart [7]) [ms] | Activity (Mus musculus [8]) [pmol/g] | Activity (Heart [9]) [bpm] | Activity (Mus musculus [10]) [pmol/g] | Time (Heart [11]) [ms] | Activity (Heart [12]) [bpm] | inhibition (Mus musculus [13]) | inhibition (Mus musculus [14]) | Ratio IC50 [15] | Activity (Mus musculus [16]) | Activity (Mus musculus [17]) | inhibition (Mus musculus [18]) |
| --- | --- | --- | --- | --- | --- | --- | --- | --- | --- | --- | --- | --- | --- | --- | --- | --- | --- | --- |
| O=C1[C@H](c2ccc(F)cc2)[C@@H](c2ccc3c(c2)OCO3)N1C1CCN(C(=O)n2cncn2)CC1 (racemic) [listing 1 of 2 here] | 252.65 | 76.38 | Non-toxic | 75.36 | Non-toxic | 75.19 | 238.15 | 9.7 | 254.38 | 14.1 | 156.78 | 254.18 |  |  |  |  |  |  |
| O=C1[C@H](c2ccc(F)cc2)[C@@H](c2ccc3c(c2)OCO3)N1C1CCN(C(=O)n2cncn2)CC1 (racemic) [listing 2 of 2 here] |  |  |  |  |  |  |  |  |  |  |  |  | inactive | inactive | 389 | Active | Active | inactive |
